MEKK2 WT-MEK5: raises or lowers MEK5 binding to wildtype human MEKK2 PB1 domain; Q9Y2U5; bead flow cytometry, Alexa488-MEK5 binding to MEKK2 WT; actives lie on both sides; binding response (% of control), % at 10 µM; hit rate 1.1% among 290,000; in the data active = binding response below about 67% or above about 130%
T cruzi repl: blocks replication of Trypanosoma cruzi; T. cruzi beta-gal in NIH3T3, luminescence, 90 h; AID 1885; inhibition, % (concentration not given with the values); hit rate 1.4% among 300,000;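 active = mean inhibition across valid replicates above about 55%, limit read from the data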;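 note: signal also drops with host cell toxicity which is not excluded here; 0% = plate median of DMSO wells and 100% = zero luminescence signal; higher percent means less beta-gal luminescence so fewer parasites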
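Assay system: NIH/3T3 fibroblasts plus reporter T. cruzi. Amount: NIH/3T3 cells, 5,000 per well. Buffer or medium: DMEM, 2% fetal bovine serum. Doses: compound pinned at 50 nL/well, DMSO. Schedule: ≥90 h infection period, 3 h prior cell attachment. Signal: luminescent β-galactosidase signal after 60 min lysis. Read-out: parasite load inhibition, %.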
MEKK2mut PB1 HTS: signal of MEK5 binding to mutant human MEKK2 PB1 domain; percent response, % at 10 µM; hit rate 0.35% among 290,000; bead flow cytometry, Alexa488-MEK5 binding to MEKK2 mutant; AID 1530; in the data active = percent response above about 24%, passing the limit was not always enough
NS3 helicase inh: inhibitors of Hepatitis C virus NS3 helicase | NS3 helicase DNA unwinding, Cy5 molecular beacon fluorescence | inhibition, % at 10.9 µM | hit rate 0.56% among 290,000 | AID 1800;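 active = inhibition above the mean of all tested compounds plus 3 SD, set per campaign, cut at about 35% in these data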;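 note: 0% = DMSO wells and 100% = thioflavine S control wells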
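Material: hepatitis C virus NS3 helicase domain fragment enzyme; measured by: Cy5 fluorescence, 0 and 60 min reads; control set: DMSO and thioflavine S; incubation: 60 min unwinding reaction at 25 °C after ATP addition; read-out basis: % inhibition from 60/0 min fluorescence ratio, DMSO 0%, thioflavine S 100%; repeats: singlicate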
DNA FID counter-1: displaces DNA intercalator in HCV helicase counter-screen; DNA fluorescent intercalator displacement, fluorescence; inhibition, % at 7.9 µM; hit rate 0.17% among 290,000; AID 1845;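 note: 0% = vehicle and 100% = reference compound; higher means more ethidium bromide displaced from hairpin DNA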
MEKK3 PB1 HTS: raises or lowers MEK5 binding to the human MEKK3 PB1 domain. bead-based flow cytometry, Alexa488-MEK5 binding to MEKK3; actives lie on both sides; 0 = blocked by unlabeled MEK5, 100 = vehicle. AID 1529. hit rate 1.4% among 290,000. binding response (% of control), % at 10 µM;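 active = binding response more than 3 SD above or below the average of its plate-row segment, actives on both sides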;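 note: Alexa488 bead fluorescence after subtracting the streptavidin-only scavenger bead signal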
Target sequence (Q99759 whole entry, looked up, the tested form may be a part): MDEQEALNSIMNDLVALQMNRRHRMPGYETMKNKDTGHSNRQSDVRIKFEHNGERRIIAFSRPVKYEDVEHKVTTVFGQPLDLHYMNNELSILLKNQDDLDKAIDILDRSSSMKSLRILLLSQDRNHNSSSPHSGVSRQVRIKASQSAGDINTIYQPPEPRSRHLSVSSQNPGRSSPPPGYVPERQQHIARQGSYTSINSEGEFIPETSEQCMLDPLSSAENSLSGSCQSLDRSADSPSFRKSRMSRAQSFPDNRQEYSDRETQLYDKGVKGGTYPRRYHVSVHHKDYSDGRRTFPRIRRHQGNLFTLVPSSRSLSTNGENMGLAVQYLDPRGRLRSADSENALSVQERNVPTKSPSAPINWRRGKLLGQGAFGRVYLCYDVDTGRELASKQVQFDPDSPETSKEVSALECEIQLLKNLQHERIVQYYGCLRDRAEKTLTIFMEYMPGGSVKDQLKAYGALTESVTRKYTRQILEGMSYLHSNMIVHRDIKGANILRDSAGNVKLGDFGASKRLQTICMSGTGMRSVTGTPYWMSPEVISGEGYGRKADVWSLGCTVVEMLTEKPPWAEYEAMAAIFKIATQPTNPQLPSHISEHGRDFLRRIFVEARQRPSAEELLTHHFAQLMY
NS3 helicase cf: confirmation of Hepatitis C virus NS3 helicase inhibitors; shares compounds with NS3 helicase inh; NS3 helicase DNA unwinding, Cy5 molecular beacon fluorescence; inhibition, % at 10.9 µM; hit rate 31% among 1,600;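 active = inhibition above the mean of all tested compounds plus 3 SD, cutoff set per campaign, cut at about 36% in these data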
DNA FID counter-2: intercalator displacement, NS3 helicase counter-screen. shares compounds with NS3 helicase inh. inhibition, % at 7.9 µM. hit rate 4% among 1,600. DNA fluorescent intercalator displacement, fluorescence;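 note: 0% = vehicle and 100% = reference compound; higher means more displacement of ethidium bromide from the DNA hairpin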
DNA FID DR: DNA intercalator displacement in dose response; fluorescent intercalator displacement from DNA, fluorescence; IC50, µM; shares compounds with NS3 helicase inh; 120 tested, under 10 active; call rule not given here
* marks the source's active call; other numbers are inactive results; x = no result shown. Shown are actives, neighbours in structure and some others; about 4.1% of the full set was active somewhere. Cut-off read from the data, not from the text of the source, unless noted: active = inhibition above about 37%; inactive = the rest.

SMILES	MEKK2 WT-MEK5	T cruzi repl	MEKK2mut PB1 HTS	NS3 helicase inh	DNA FID counter-1	MEKK3 PB1 HTS	NS3 helicase cf	DNA FID counter-2	others
Cc1c(Cl)c([N+](=O)[O-])nn1CCCC(=O)Nc1c(Cl)cccc1Cl	103	15	-1	7	-2	100	x	x
COc1cc(/C=C2/C(=O)NN(c3ccc(C)c(Cl)c3)C2=O)cc([N+](=O)[O-])c1O	101	-4	4	37*	27	104	68*	-2
CCc1nnc(NS(=O)(=O)c2ccc(NC(=S)NC(=O)c3ccc(Br)cc3)cc2)s1	76	-7	-3	58*	-21	84	49*	10
O=C(Oc1ccc(NC(=O)c2cc3c(cc2Br)OCO3)cc1)c1ccccc1	76	-2	6	25	-17	68	-10	-6
CCOC(=O)c1cc(C#N)c(SCC(N)=O)[nH]c1=O	100	-5	-1	3	-1	99	x	x
Nc1c(C(=O)Nc2ccccc2)sc2nc(-c3ccco3)ccc12	84	-22	-6	83*	0	101	14	6
Cc1ccc(C(CNS(=O)(=O)c2ccc(Cl)cc2)N2CCN(C)CC2)cc1 (stereo not drawn)	x	2	x	x	x	x	x	x
CCOc1ccc(S(=O)(=O)N2CCOCC2)cc1NC(=O)CN1C(=O)NC(C)(c2ccccc2)C1=O (stereo not drawn)	x	-8	x	x	x	x	x	x
O=C(COC(=O)/C=C/c1cccc([N+](=O)[O-])c1)NCC1CCCO1 (stereo not drawn)	99	18	-1	48*	1	107	-7	4
Oc1cccc(/C=N\Nc2nncc(-c3ccccc3)n2)c1	90	1	-10	12	-16	94	x	x
CCOC(=O)C1(C)NC(c2cccc(C)c2)C2C(=O)N(c3ccccc3)C(=O)C21 (stereo not drawn)	97	7	1	7	-21	99	x	x
O=C1NN(c2ccccc2)C(=O)/C1=C/c1ccc(Sc2cccc3ccccc23)o1	96	-24	-1	53*	-8	125	75*	17	DNA FID DR=>79
O=C(C1=C(O)C(=O)N(Cc2ccco2)C1c1cccc(O)c1)c1ccco1 (stereo not drawn)	103	-10	4	5	-4	105	x	x
CC(OC(=O)COc1ccc(C#N)cc1)C(=O)Nc1ccc(Cl)cn1 (stereo not drawn)	x	-6	x	x	x	x	x	x
O=C(NC1CC1)c1cc(-c2ccco2)nc2ccccc12	98	-7	-2	41*	-25	103	34	6
Clc1ccc(SCCCN2CCCCC2)cc1	91	22	-11	-5	15	77	x	x
O=C(Nc1cc(C(F)(F)F)ccc1Cl)C(NCc1ccccc1)c1ccccc1 (stereo not drawn)	107	20	-1	-2	-23	101	x	x
COc1ccc(CNCc2cc3c(cc2[N+](=O)[O-])OCO3)cc1	94	10	-2	40*	0	94	-13	11
CC(=O)C1=C(O)C(=O)N(c2ccc(O)cc2)C1c1cccc(F)c1 (stereo not drawn)	100	-1	-1	-3	1	101	x	x
Cc1ccn2c(Nc3ccccc3C)c(-c3ccccn3)nc2c1	93	50	-9	-16	-6	105	x	x
Oc1c(Br)cc(Br)cc1/C=N/Nc1ccc(Cl)nn1	97	55*	8	41*	-5	97	-21	6
Cc1cc(C(=O)N/N=C/c2ccc(O)c(O)c2O)c(C)n1-c1ccccc1	87	20	-8	46*	-24	94	-14	5
Cc1ccc(CNC(=O)C2CCN(S(=O)(=O)c3c(C)noc3/C=C/c3ccco3)CC2)cc1	95	16	4	63*	-25	96	-13	-3
Cc1ccc(C(=O)C2=C(O)C(=O)N(Cc3ccco3)C2c2ccc(N(C)C)cc2)o1 (stereo not drawn)	101	-14	2	98*	-45	97	8	-6
CC(C)c1ccc(OCc2ccc(C(=O)NN3CCN(C)CC3)o2)cc1	109	27	0	-36	33	100	x	x
SMILES	MEKK2 WT-MEK5	T cruzi repl	MEKK2mut PB1 HTS	NS3 helicase inh	DNA FID counter-1	MEKK3 PB1 HTS	NS3 helicase cf	DNA FID counter-2	others
Cc1cc(C)n(C(=O)CN(C)S(=O)(=O)c2ccc([N+](=O)[O-])cc2)n1	102	-6	7	-4	-11	104	x	x
COc1ccc(S(=O)(=O)/N=C2/NC(=O)/C(=C\c3cc(OC)c(OC)cc3[N+](=O)[O-])S2)cc1	87	-3	-1	8	-31	93	x	x
O=C(COC(=O)c1ccccc1)NC1CCCC1	100	9	2	5	-10	98	x	x
CCCSCCCNC(=O)c1ccc(NC(=O)C2=CSCCO2)cc1	99	6	3	0	-27	100	x	x
CC(C)Nc1ccc(Cl)cc1[N+](=O)[O-]	109	-20	19	41*	-2	123	-12	1
CN(Cc1ccc(Cl)cc1)C(=O)CCl	101	7	10	5	0	106	x	x
CCc1ccc(N(C(=O)c2snc(C(N)=O)c2N)C(C(=O)NC2CCCC2)c2ccco2)cc1 (stereo not drawn)	95	5	-1	9	-37	101	x	x
O=C(O)CN1C(=O)/C(=C\c2cc(Br)ccc2OCc2ccc(Cl)cc2)SC1=S	102	-19	-1	39*	15	101	67*	59*
O=C(O)C1CCN(c2nc(-c3ccccc3)nc3c2oc2ccccc23)CC1	105	44	6	1	-9	104	x	x
O=C(Cc1ccc(Br)cc1)N1CCN(C(=O)c2ccco2)CC1	101	-4	5	38*	-13	100	-4	-3
CN(C)c1ccc(N/C=C/C(=O)C(C)(C)C)cc1	102	42	3	48*	0	100	19	26
CCOc1cccc2sc(N(CCN(CC)CC)C(=O)c3ccc(S(=O)(=O)N4CCCC4)cc3)nc12	128	12	16	-18	15	104	x	x
COc1cc(C2C(C(=O)c3ccc(C)o3)=C(O)C(=O)N2c2cc(C)on2)ccc1OCc1ccccc1 (stereo not drawn)	99	-27	0	84*	-47	101	188*	-26	DNA FID DR=>79
COc1ccc(-c2cnc(SCC(=O)Nc3nc(C(C)(C)C)cs3)n2Cc2ccco2)cc1	105	49	1	52*	-35	94	-6	-27
CC1=CC(C)(C)Nc2ccc(OC(=O)CN3C(=O)c4cccc5cccc(c45)C3=O)cc21	x	-6	x	39*	-16	x	-14	1
Cn1c2ccccc2c2cc(/C=N/NC(=O)c3cc(O)ccc3O)ccc21	84	-4	1	69*	-10	91	24	12
